# In PubChem BioAssay AID540324 (Johns Hopkins Ion Channel Center, 2011):
# The source made the active and inactive calls.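 How the source made its calls: active means maximum inhibition above 30% at any tested concentration, with a dose response curve fitted; inactive means no inhibition at any dose or no dose response curve.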
# Assay: thallium flux inhibition in parental HEK293 cells, SAR follow-up, counter-screen for KCNK9 inhibitor project, cell-based, FluxOR thallium flux, concentration-response, set 2 (AID 540324)
# Conditions: FluxOR fluorescence ratio; series mostly up to 30 µM
# Summary of the method: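 Also added: K+/Tl+ sulfate stimulus, 5x stock; system: parental HEK293 cells; times: dye loading 90 min at room temperature in dark, compound exposure 20 min; replicates: at least duplicate; doses: 10 concentrations; technique: FluxOR thallium-flux fluorescence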
row,Structure (SMILES),outcome
1,O=C(Nc1cccc(NC(=O)C2CCCCC2)c1)c1ccccc1,inactive
2,Cc1ccccc1-c1n[nH]c(=S)n1C(C)C1CC2CCC1C2 (stereo not given),inactive
3,COc1ccccc1C(=O)Nc1cccc(NC(=O)c2cccc(C)c2)c1,inactive
4,CCOc1ccccc1NC(=O)c1cccc(NC(=O)c2ccccc2OC(F)(F)F)c1,inactive
5,CCOc1ccccc1NC(=O)c1cccc(NC(=O)c2cccc(OC)c2)c1,inactive
6,CC(c1ccccc1)n1c(-c2ccco2)n[nH]c1=S (stereo not given),inactive
7,COc1ccc(C(=O)Nc2cccc(NC(=O)c3cccc(C)c3)c2)cc1,inactive
8,CCOc1ccccc1NC(=O)c1cccc(NC(=O)C(C)(C)C)c1,inactive
9,O=C(Nc1cccc(NC(=O)c2cccc(Cl)c2)c1)c1ccccc1,inactive
10,Cc1cccc(C(=O)Nc2cccc(NC(=O)c3ccccc3Cl)c2)c1,inactive
11,CCOc1ccccc1NC(=O)c1cccc(NC(=O)c2cccc(C(F)(F)F)c2)c1,inactive
12,Cc1cccc(C(=O)Nc2cccc(NC(=O)c3ccc(C(C)(C)C)cc3)c2)c1,inactive
13,Cc1cccc(C(=O)Nc2cccc(NC(=O)c3ccncc3)c2)c1,inactive
14,Cc1cccc(C(=O)Nc2ccccc2NC(=O)c2ccccc2)c1,inactive
15,CCOc1ccccc1NC(=O)c1cccc(NC(=O)c2ccc(C)cc2)c1,inactive
16,COc1ccccc1NC(=O)c1cccc(NC(=O)C2CCCCC2)c1,inactive
17,Cc1cccc(C(=O)Nc2cccc(NC(=O)c3cccs3)c2)c1,inactive
18,CCOc1ccccc1NC(=O)c1cccc(NC(=O)c2ccccc2C)c1,inactive

row,Structure (SMILES),outcome
1,CCOc1ccccc1NC(=O)c1cccc(NC(=O)c2cccc(C)c2)c1,inactive
2,CCOc1ccccc1NC(=O)c1cccc(NC(=O)C2CCCCC2)c1,inactive
3,Cc1cccc(C(=O)Nc2cccc(NC(=O)c3ccccc3OC(F)(F)F)c2)c1,inactive
4,COc1ccccc1NC(=O)c1cccc(NC(=O)C2CCCC2)c1,inactive
5,Cc1cccc(-c2n[nH]c(=S)n2C(C)C2CC3CCC2C3)c1 (stereo not given),inactive
6,CN(C)c1ccc(C(=O)Nc2cccc(NC(=O)c3ccccc3)c2)cc1,inactive
7,CCOc1ccccc1NC(=O)c1cccc(NC(=O)c2ccccc2C(F)(F)F)c1,inactive
8,CCOc1ccccc1NC(=O)c1cccc(NC(=O)c2ccccc2OC)c1,inactive
9,CC(c1ccco1)n1c(-c2ccoc2)n[nH]c1=S (stereo not given),inactive
10,CCOc1ccccc1NC(=O)c1cccc(NC(=O)c2ccc(Cl)cc2)c1,inactive
11,Cc1cccc(C(=O)Nc2cccc(NC(=O)c3ccc(N(C)C)cc3)c2)c1,inactive
12,Cc1cccc(C(=O)Nc2cccc(NC(=O)c3cccc(C(F)(F)F)c3)c2)c1,inactive
13,CC(C1CC2CCC1C2)n1c(-c2ccccc2)n[nH]c1=S (stereo not given),inactive
14,CCOc1ccccc1C(=O)Nc1cccc(NC(=O)c2ccccc2OC)c1,inactive
15,COc1cccc(C(=O)Nc2cccc(NC(=O)c3ccccc3)c2)c1,inactive
16,COc1ccccc1C(=O)Nc1cccc(NC(=O)c2ccccc2)c1,inactive
17,CC(C1CC2CCC1C2)n1c(C2CCOC2)n[nH]c1=S (stereo not given),inactive
